The values below come from ChEMBL document CHEMBL4196176, “Structure-Based Design of MptpB Inhibitors That Reduce Multidrug-Resistant Mycobacterium tuberculosis Survival and Infection Burden in Vivo” (J Med Chem, 2018).

pIC50: −log10 of the molar value. Active and inactive are the calls of the source. No cut-off for these calls is given here.

A word on the pIC50: it is the negative decadic logarithm of the IC50, by convention in mol/L. A higher pIC50 goes with a small IC50. What is called Cmax is the highest concentration seen after dosing. Usually AUC stands for concentration integrated over time. A lower AUC goes with less exposure.

The target in series [1] is T1, Phosphotyrosine protein phosphatase (Mycobacterium tuberculosis, UniProt A0A045ISB3).
T1 sequence (A0A045ISB3 whole entry): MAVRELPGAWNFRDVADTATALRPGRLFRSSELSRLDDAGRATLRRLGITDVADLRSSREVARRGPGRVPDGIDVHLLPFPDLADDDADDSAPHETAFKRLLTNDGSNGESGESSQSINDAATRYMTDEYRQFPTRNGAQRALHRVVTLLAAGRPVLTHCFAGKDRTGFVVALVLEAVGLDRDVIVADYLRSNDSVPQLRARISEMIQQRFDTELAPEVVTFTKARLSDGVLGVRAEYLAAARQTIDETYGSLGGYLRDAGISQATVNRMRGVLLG
The series can be described thus: Inhibition of Mycobacterium tuberculosis H37Rv His-tagged ptpB expressed in Escherichia coli BL21(DE3) using pNPP as substrate preincubated for 15 mins followed by substrate addition and measured after 15 mins.

The target of series [2] is T2, Tyrosine-protein phosphatase non-receptor type 1 (Homo sapiens, UniProt P18031).
T2 sequence (P18031 whole entry): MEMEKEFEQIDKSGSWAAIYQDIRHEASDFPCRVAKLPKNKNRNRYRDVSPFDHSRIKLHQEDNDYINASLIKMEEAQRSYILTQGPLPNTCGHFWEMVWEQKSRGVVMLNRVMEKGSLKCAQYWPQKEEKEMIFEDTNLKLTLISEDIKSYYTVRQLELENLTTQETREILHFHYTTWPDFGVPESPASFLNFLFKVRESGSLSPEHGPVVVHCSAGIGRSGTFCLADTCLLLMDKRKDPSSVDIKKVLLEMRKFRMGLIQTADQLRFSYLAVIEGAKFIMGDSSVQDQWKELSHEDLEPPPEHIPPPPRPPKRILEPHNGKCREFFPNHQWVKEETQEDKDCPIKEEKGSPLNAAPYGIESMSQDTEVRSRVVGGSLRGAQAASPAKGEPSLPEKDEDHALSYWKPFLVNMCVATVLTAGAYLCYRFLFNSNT
The series can be described thus: Inhibition of human PTP1B using pNPP as substrate preincubated for 15 mins followed by substrate addition and measured after 15 mins.

Series [3] relates to J774.A1. The series can be described thus: Cytotoxicity against mouse J774A.1 cells assessed as reduction in cell viability at 50 to 150 uM after 24 hrs by MTT assay. It counts as cell-based. As to conditions: j774.a1, 24 h. In outline: (§1)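 MTT viability assay in J774A.1 cells seeded at 6 × 10^3/well and adhered overnight. Inhibitor in DMSO or DMSO only added for 24 h. MTT (5 mg/mL in PBS) added for 4 h, formazan dissolved in DMSO with Sorensen's glycine buffer, absorbance read at 570 nm.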

The nature of series [4]: Inhibition of Mycobacterium tuberculosis H37Rv His-tagged ptpA expressed in Escherichia coli BL21(DE3) using pNPP as substrate preincubated for 15 mins followed by substrate addition and measured after 15 mins. In outline: (§2)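 His-tagged MptpA/MptpB expressed in E. coli BL21(DE3); VHR and hPTP1B purified as GST fusions with the tag cleaved. 0.5 μg protein in Tris/BisTris/acetate buffer (pH 7 MptpB, 6.5 MptpA, 6 hPTP1B, 5 VHR) with compound at 0–250 μM, 15 min at room temperature. pNPP added to 0.35 mM for 15 min, quenched with NaOH, read at 405 nm against a pNP curve. No-enzyme blanks.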

Series [5] concerns the target Dual specificity protein phosphatase 3 (Homo sapiens, UniProt P51452). The series can be described thus: Inhibition of human VHR using pNPP as substrate preincubated for 15 mins followed by substrate addition and measured after 15 mins. Summed up: as §2
Series [6] concerns Cavia porcellus. The series can be described thus: Cmax in Dunkin Hartley guinea pig at 5 mg/kg, po after 0.25 hrs post dose. It counts as ADME, organism-based. Also on record: dose 5 mg/kg, route oral. Particulars: in vivo, BLD = below limit of detection.
Series [7] relates to Cavia porcellus. The series can be described thus: Half life in Dunkin Hartley guinea pig at 5 mg/kg, po. It counts as ADME, organism-based. As to conditions: in vivo, BLD = below limit of detection.
The subject of series [8] is Cavia porcellus. The series can be described thus: Half life in Dunkin Hartley guinea pig at 2.5 mg/kg, ip. It counts as ADME, organism-based. Particulars: in vivo.
The test system of series [9] is Cavia porcellus. In words: Oral bioavailability in Dunkin Hartley guinea pig at 5 mg/kg. Particulars: in vivo. It counts as ADME, organism-based.
The test system of series [10] is Cavia porcellus. In words: Cmax in Dunkin Hartley guinea pig at 2.5 mg/kg, ip after 0.5 hrs post dose. It counts as ADME, organism-based. The arrangement: dose 2.5 mg/kg, route intraperitoneal. Particulars: in vivo.
Series [11] deals with Cavia porcellus. The series can be described thus: AUCinfinity in Dunkin Hartley guinea pig at 2.5 mg/kg, ip. It counts as ADME, organism-based. The arrangement: dose 2.5 mg/kg, time infinity, route intraperitoneal. Particulars: in vivo.
Series [12] deals with Cavia porcellus. The series can be described thus: AUCinfinity in Dunkin Hartley guinea pig at 5 mg/kg, po. Also on record: dose 5 mg/kg, time infinity, route oral. It counts as ADME, organism-based. As to conditions: in vivo, BLD = below limit of detection.
The nature of series [13]: Selectivity ratio of IC50 for human PTP1B to IC50 for Mycobacterium tuberculosis H37Rv His-tagged ptpB.
Series [14] relates to J774.A1. In words: Cytotoxicity against mouse J774A.1 cells assessed as reduction in cell viability at >100 uM after 24 hrs by MTT assay. It counts as cell-based. As to conditions: j774.a1, 24 h. Summed up:
as §1

Series [15] deals with T3, Phosphotyrosine protein phosphatase (Mycobacterium tuberculosis) (UniProt A0A045ISB3).
T3 sequence (whole entry): T1 sequence (A0A045ISB3 whole entry)
The series can be described thus: Inhibition of Mycobacterium tuberculosis H37Rv ATCC 35837 ptpB infected in human THP1 cells assessed as reduction in intracellular bacterial burden at 10 to 80 uM after 72 hrs post infection relative to DMSO-treated control. It counts as cell-based. Summed up:
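PMA-differentiated THP1 cells (1 × 10^6/well, RPMI with 10% FBS and 4 mM L-glutamine) received inhibitor in DMSO, then thawed M. tuberculosis at MOI 1:1. Washed after 3 h; medium and inhibitor renewed at 24 h. At 72 h, lysed in 0.05% SDS; 10-fold dilutions plated in duplicate on 7H10, CFU counted after 3 weeks at 37 °C; triplicate experiments.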

In series [16] the test system is Cavia porcellus. The series can be described thus: Cmax in Dunkin Hartley guinea pig at 1.25 mg/kg, ip after 0.5 hrs post dose. It counts as ADME, organism-based. The arrangement: dose 1.25 mg/kg, route intraperitoneal. Particulars: in vivo.
For series [17], the system named is Cavia porcellus. In words: Cmax in Dunkin Hartley guinea pig at 3.5 mg/kg, po after 0.25 hrs post dose. It counts as ADME, organism-based. The arrangement: dose 3.5 mg/kg, route oral. Particulars: in vivo, BLD = below limit of detection.
Series [18] has as its system Cavia porcellus. The series can be described thus: AUCinfinity in Dunkin Hartley guinea pig at 1.25 mg/kg, ip. It counts as ADME, organism-based. Also on record: dose 1.25 mg/kg, time infinity, route intraperitoneal. As to conditions: in vivo.
Series [19] deals with Cavia porcellus. In words: Oral bioavailability in Dunkin Hartley guinea pig at 3.5 mg/kg. Particulars: in vivo. It counts as ADME, organism-based.
The subject of series [20] is Cavia porcellus. The series can be described thus: Half life in Dunkin Hartley guinea pig at 3.5 mg/kg, po. It counts as ADME, organism-based. As to conditions: in vivo, BLD = below limit of detection.
Series [21] has as its system Cavia porcellus. In words: AUCinfinity in Dunkin Hartley guinea pig at 3.5 mg/kg, po. It counts as ADME, organism-based. The arrangement: dose 3.5 mg/kg, route oral, time infinity. As to conditions: in vivo, BLD = below limit of detection.
The test system of series [22] is Cavia porcellus. In words: Half life in Dunkin Hartley guinea pig at 1.25 mg/kg, ip. It counts as ADME, organism-based. Particulars: in vivo.

Sequence of Dual specificity protein phosphatase 3 (P51452 whole entry): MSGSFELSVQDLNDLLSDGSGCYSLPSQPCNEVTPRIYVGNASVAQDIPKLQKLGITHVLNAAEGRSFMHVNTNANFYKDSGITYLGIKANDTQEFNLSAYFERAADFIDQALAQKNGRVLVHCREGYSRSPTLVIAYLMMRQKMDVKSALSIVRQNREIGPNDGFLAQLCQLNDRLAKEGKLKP

In [1], `COc1cccc(-c2c(C(=O)O)noc2-c2ccccc2)c1` had a pIC50 of 4.42.
Still for that read-out and setting: next, `O=C(O)c1noc(-c2ccccc2)c1-c1cccc(O)c1`: 4.07.
For the compound `O=C(O)c1noc(-c2ccccc2)c1-c1cccc(-c2ccc(O)cc2)c1`, the pIC50 is below 4.00 in series [2], 5.55 in series [1], 4.13 in series [4] and 4.27 in series [5]. The Activity result in [3] is recorded as “Non-Toxic”.
As for `O=C(O)c1noc(-c2ccccc2)c1-c1cccc(-c2ccc(O)c(F)c2)c1`, the pIC50 is below 4.00 in series [2], 5.82 in [1], 4.45 in series [4] and 4.40 in series [5]. Moreover, the Activity result in series [3] was “Non-Toxic”.
For `O=C(O)c1noc(-c2ccccc2)c1-c1cccc(-c2cc(Cl)c(O)c(Cl)c2)c1`, the Cmax result was “Bld” in series [6] and 3714 ng/mL in [10]. For the same compound, the t1/2 result was “Bld” in series [7] and 0.7 h in [8]. Moreover, the values for the negative-log IC50 (pIC50) in series [2], in [4] and in [5] were 3.90, 4.47 and 4.98, respectively. In addition, the Activity entry in series [3] is on record as “Non-Toxic”. In addition, the F in series [9] was below 4%. For the same compound, the exposure (AUC) is 4968 ng·h/mL in [11] and “Bld” in series [12].
Take `O=C(O)c1noc(-c2ccccc2)c1-c1ccccc1`: the pIC50 in series [2] is 4.00; in series [1] it was 4.77. The Ratio IC50 in series [13] was 5.9.
Compound `O=C(O)c1cc(-c2ccccc2)on1` had a pIC50 in series [1] below 3.30.
With `O=C(O)c1noc(-c2ccccc2)c1-c1cccc(-c2ccc(O)c(Cl)c2)c1`, the Activity is reported as above 23% in series [14] and “Non-Toxic” in series [3]. Besides, the pIC50 in series [2] is 3.67; in series [1], 6.05; in [4] it was 4.63; in series [5] it was 4.73.
Regarding `COC(=O)c1c(O)cccc1OC/C=C/c1cccc(-c2cc(C(=O)O)no2)c1` [ISOXAZOLECARBOXYLIC ACID], the inhibition result in series [15] is “Active”. Further, in series [1], the pIC50 was 5.15.
Regarding `O=C(O)c1noc(-c2ccccc2)c1-c1cccc(-c2cccc(O)c2)c1`, the pIC50 in [2] is below 4.00; in series [4] it was 4.02; in [5], 4.23.
For `O=C(O)c1noc(-c2ccccc2)c1-c1cccc(-c2cc(Cl)cc(Cl)c2)c1`, the Cmax in [16] was 746 ng/mL; in [17], “Bld”. Besides, the negative logarithm of the IC50 (pIC50) is 4.32 in series [2], 5.19 in [4] and 4.91 in series [5]. Moreover, the AUC was 1742 ng·h/mL in [18] and “Bld” in series [21]. Moreover, the F in series [19] was below 13%. Also, the t1/2 result in series [20] is “Bld”; in [22], 1.3 h.
`O=C(O)c1noc(-c2ccccc2)c1-c1cccc(-c2cc(Cl)c(O)c([N+](=O)[O-])c2)c1`: the pIC50 in [2] was 3.50; in [4] it was 4.52; in series [5], 4.89. For the same compound, in [3], the Activity entry is recorded as “Non-Toxic”.
For the compound `Cc1cc(-c2cccc(-c3c(C(=O)O)noc3-c3ccccc3)c2)cc(C)c1O`, the peak concentration (Cmax) result in series [6] was “Bld”; in series [10] it was 197 ng/mL. Also, the t1/2 result in [7] is “Bld”; in series [8], 1.4 h. In addition, the pIC50 in series [2] was below 4.00; in [4], 4.44; in series [5], 4.63. The same compound came in with a F in series [9] below 2.5%. Moreover, the area under the curve (AUC) in [11] was 399 ng·h/mL; in series [12], “Bld”.
